Converted amounts (≈) assume the structure as drawn. The source made the active and inactive calls. The calls are words filed in the database; no cut-off is given here.
How the values were obtained:
[1] = biological target: T1, Hyaluronidase (Bos taurus) (UniProt Q8SQG8+Q5E985); assay: Inhibition of bovine testes hyaluronidase at 180 uM after 30 mins at pH 5 by turbidimetric analysis; type: protein assay
[2] = biological target: T1, Hyaluronidase (Bos taurus); assay: Inhibition of bovine testes hyaluronidase at 130 uM after 30 mins at pH 5 by turbidimetric analysis; type: protein assay
[3] = biological target: T1, Hyaluronidase (Bos taurus); assay: Inhibition of bovine testes hyaluronidase at 100 uM after 30 mins at pH 5 by turbidimetric analysis; type: protein assay
[4] = biological target: T1, Hyaluronidase (Bos taurus); assay: Inhibition of bovine testes hyaluronidase at 49 uM after 30 mins at pH 5 by turbidimetric analysis; type: protein assay
[5] = biological target: T1, Hyaluronidase (Bos taurus); assay: Inhibition of bovine testes hyaluronidase at 80 uM after 30 mins at pH 5 by turbidimetric analysis; type: protein assay
[6] = biological target: T1, Hyaluronidase (Bos taurus); assay: Inhibition of bovine testes hyaluronidase at 3800 uM after 30 mins at pH 5 by turbidimetric analysis; type: protein assay
[7] = Inhibition of Streptococcus agalactiae 4755 hyaluronidase at pH 7.4 after 3 hrs by turbidimetric analysis
Outline: (§1)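 Same turbidimetric hyaluronan-lyase assay at pH 7.4 (citrate–phosphate/NaCl): SagHyal4755 2.9 ng, hyaluronan (2 mg/ml stock), BSA, 3.8% DMSO final, 3 h at 37 °C. CTAB (2.5%, in 0.5 M NaOH) precipitation, 20 min at 25 °C, A600. Activity scaled between no-inhibitor and no-enzyme samples.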

[8] = biological target: T1, Hyaluronidase (Bos taurus); assay: Inhibition of bovine testes hyaluronidase at 4200 uM after 30 mins at pH 5 by turbidimetric analysis; type: protein assay
[9] = biological target: T1, Hyaluronidase (Bos taurus); assay: Inhibition of bovine testes hyaluronidase at 170 uM after 30 mins at pH 5 by turbidimetric analysis; type: protein assay
[10] = biological target: T1, Hyaluronidase (Bos taurus); assay: Inhibition of bovine testes hyaluronidase at 200 uM after 30 mins at pH 5 by turbidimetric analysis; type: protein assay
[11] = biological target: T1, Hyaluronidase (Bos taurus); assay: Inhibition of bovine testes hyaluronidase at 2000 uM after 30 mins at pH 5 by turbidimetric analysis; type: protein assay
[12] = biological target: T1, Hyaluronidase (Bos taurus); assay: Inhibition of bovine testes hyaluronidase at 380 uM after 30 mins at pH 5 by turbidimetric analysis; type: protein assay
[13] = biological target: T1, Hyaluronidase (Bos taurus); assay: Inhibition of bovine testes hyaluronidase at 63 uM after 30 mins at pH 5 by turbidimetric analysis; type: protein assay
[14] = biological target: T1, Hyaluronidase (Bos taurus); assay: Inhibition of bovine testes hyaluronidase at 190 uM after 30 mins at pH 5 by turbidimetric analysis; type: protein assay
[15] = Inhibition of Streptococcus agalactiae 4755 hyaluronidase at pH 5.0 after 30 mins by turbidimetric analysis
Outline: (§2)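 SagHyal4755 (2.9 ng) with BSA and hyaluronan (2 mg/ml stock) in citrate–phosphate/NaCl buffer pH 5.0, 3.8% DMSO final, 30 min at 37 °C. Stopped by alkaline 2.5% CTAB, then 20 min at 25 °C. Residual-substrate turbidity read at 600 nm; no-inhibitor sample = 100%, no-enzyme sample = 0% activity. Enzyme-free compound controls were run.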

[16] = biological target: T1, Hyaluronidase (Bos taurus); assay: Inhibition of bovine testes hyaluronidase at 400 uM after 30 mins at pH 5 by turbidimetric analysis; type: protein assay
[17] = biological target: T1, Hyaluronidase (Bos taurus); assay: Inhibition of bovine testes hyaluronidase at 150 uM after 30 mins at pH 5 by turbidimetric analysis; type: protein assay
[18] = biological target: T1, Hyaluronidase (Bos taurus); assay: Inhibition of bovine testes hyaluronidase at 460 uM after 30 mins at pH 5 by turbidimetric analysis; type: protein assay
[19] = Inhibition of Streptococcus agalactiae 4755 hyaluronidase at pH 7.4; outline: as §1
[20] = Aqueous solubility of the compound in water; type: physicochemical
Outline: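 Turbidity at 600 nm of test compound in DMSO added to citrate–phosphate buffer (pH 5 and pH 7.4), water and BSA (0.2 mg/ml stock), at various concentrations, read against a water reference. Enzyme testing used only concentrations showing no turbidity.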

Streptococcus agalactiae = assay: Inhibition of Streptococcus agalactiae 4755 hyaluronidase at 100 uM after 30 mins at pH 5.0 by turbidimetric analysis; outline: as §2

For `CCC(=O)n1c(=S)oc2ccccc21`, the inhibition [1] was “inactive”, the inhibition [2] was “inactive” and the inhibition [3] was “inactive”. The inhibition [4] was “inactive”, the inhibition [5] was “inactive” and the inhibition [6] was “inactive”. For the same molecule, the IC50 [7] was 48 µM, the inhibition [8] was “inactive” and the inhibition [9] was “inactive”. The inhibition [10] was “inactive”, the inhibition [11] was “inactive” and the inhibition [12] was “inactive”. For the same molecule, the inhibition [13] was “inactive”, the inhibition [14] was “inactive” and the IC50 [15] was 128 µM. The inhibition [16] was “inactive”, the inhibition [17] was “inactive” and the inhibition [18] was “inactive”.

`Cc1c(-c2ccc(O)cc2)n(C)c2ccc(O)cc12` gave an IC50 [19] of 220 µM.

For `O=C(CCC1CCCCC1)n1c(=S)oc2ccccc21`, the inhibition [1] was “inactive”, the inhibition [2] was “inactive” and the inhibition [3] was “inactive”. The inhibition [4] was “inactive”, the inhibition [5] was “inactive” and the inhibition [6] was “inactive”. The IC50 [7] was 20 µM, the inhibition [8] was “inactive” and the inhibition [9] was “inactive”. For the same molecule, the inhibition [10] was “inactive”, the inhibition [11] was “inactive” and the inhibition [12] was “inactive”. For the same molecule, the inhibition [13] was “inactive”, the inhibition [14] was “inactive” and the IC50 [15] was 227 µM. The inhibition [16] was “inactive”, the inhibition [17] was “inactive” and the inhibition [18] was “inactive”.

With `O=C(CCc1ccccc1)n1c(=S)[nH]c2ccccc21` the inhibition [1] was “inactive”, the inhibition [2] was “inactive” and the inhibition [3] was “inactive”. For the same molecule, the solubility [20] was 100 µM (≈ 28.2 µg/mL), the inhibition [4] was “inactive” and the inhibition [5] was “inactive”. For the same molecule, the inhibition [6] was “inactive”, the IC50 [7] was 29 µM and the inhibition [8] was “inactive”. The inhibition [9] was “inactive”, the inhibition (Streptococcus agalactiae) was 5% and the inhibition [10] was “inactive”. For the same molecule, the inhibition [11] was “inactive”, the inhibition [12] was “inactive” and the inhibition [13] was “inactive”. The inhibition [14] was “inactive”, the inhibition [16] was “inactive” and the inhibition [17] was “inactive”. For the same molecule, the inhibition [18] was “inactive”.

For `CCCCCn1c(-c2ccc(O)cc2)c(C)c2cc(O)ccc21`, the IC50 [19] was 36 µM.

With `Sc1nc2ccccc2[nH]1` [2-MERCAPTOBENZIMIDAZOLE] the inhibition [1] was “inactive”, the inhibition [2] was “inactive” and the inhibition [3] was “inactive”. For the same molecule, the inhibition [4] was “inactive”, the inhibition [5] was “inactive” and the inhibition [6] was “inactive”. For the same molecule, the IC50 [7] was 1860 µM, the inhibition [8] was “inactive” and the inhibition [9] was “inactive”. The inhibition [10] was “inactive”, the inhibition [11] was “inactive” and the inhibition [12] was “inactive”. For the same molecule, the inhibition [13] was “inactive”, the inhibition [14] was “inactive” and the IC50 [15] was 1150 µM. For the same molecule, the inhibition [16] was “inactive”, the inhibition [17] was “inactive” and the inhibition [18] was “inactive”.

In the case of `CC(=O)n1c(=S)n(C(C)=O)c2ccccc21`, the inhibition [1] is reported as “inactive”, the inhibition [2] is reported as “inactive” and the inhibition [3] is reported as “inactive”. The inhibition [4] was “inactive”, the inhibition [5] was “inactive” and the inhibition [6] was “inactive”. For the same molecule, the IC50 [7] was 5 µM, the inhibition [8] was “inactive” and the inhibition [9] was “inactive”. For the same molecule, the inhibition [10] was “inactive”, the inhibition [11] was “inactive” and the inhibition [12] was “inactive”. For the same molecule, the inhibition [13] was “inactive”, the inhibition [14] was “inactive” and the IC50 [15] was 160 µM. The IC50 [19] was 5 µM, the inhibition [16] was “inactive” and the inhibition [17] was “inactive”. For the same molecule, the inhibition [18] was “inactive”.

For `O=C(Cc1ccccc1)n1c(=S)oc2ccccc21`, the inhibition [1] was “inactive”, the inhibition [2] was “inactive” and the inhibition [3] was “inactive”. The inhibition [4] was “inactive”, the inhibition [5] was “inactive” and the inhibition [6] was “inactive”. The IC50 [7] was 69 µM, the inhibition [8] was “inactive” and the inhibition [9] was “inactive”. The inhibition [10] was “inactive”, the inhibition [11] was “inactive” and the inhibition [12] was “inactive”. For the same molecule, the inhibition [13] was “inactive”, the inhibition [14] was “inactive” and the IC50 [15] was 260 µM. For the same molecule, the inhibition [16] was “inactive”, the inhibition [17] was “inactive” and the inhibition [18] was “inactive”.

For `CCCCCCCn1c(-c2ccc(O)cc2)c(C)c2cc(O)ccc21`, the IC50 [19] was 12 µM.

In the case of `O=C(COc1ccccc1)n1c(=S)oc2ccccc21`, the inhibition [1] is reported as “inactive”, the inhibition [2] is reported as “inactive” and the inhibition [3] is reported as “inactive”. The inhibition [4] was “inactive”, the inhibition [5] was “inactive” and the inhibition [6] was “inactive”. The IC50 [7] was 62 µM, the inhibition [8] was “inactive” and the inhibition [9] was “inactive”. For the same molecule, the inhibition [10] was “inactive”, the inhibition [11] was “inactive” and the inhibition [12] was “inactive”. For the same molecule, the inhibition [13] was “inactive”, the inhibition [14] was “inactive” and the IC50 [15] was 213 µM. The inhibition [16] was “inactive”, the inhibition [17] was “inactive” and the inhibition [18] was “inactive”.

With `O=C(CCCc1ccccc1)n1c(=S)oc2ccccc21` the inhibition [1] was “inactive”, the inhibition [2] was “inactive” and the inhibition [3] was “inactive”. The solubility [20] was 100 µM (≈ 29.7 µg/mL), the inhibition [4] was “inactive” and the inhibition [5] was “inactive”. For the same molecule, the inhibition [6] was “inactive”, the IC50 [7] was 19 µM and the inhibition [8] was “inactive”. The inhibition [9] was “inactive”, the inhibition (Streptococcus agalactiae) was 47% and the inhibition [10] was “inactive”. The inhibition [11] was “inactive”, the inhibition [12] was “inactive” and the inhibition [13] was “inactive”. The inhibition [14] was “inactive”, the inhibition [16] was “inactive” and the inhibition [17] was “inactive”. For the same molecule, the inhibition [18] was “inactive”.

In the case of `Cc1c(-c2ccc(O)cc2)[nH]c2ccc(O)cc12`, the IC50 [19] is reported as 280 µM.

Work on `CCCn1c(-c2ccc(O)cc2)c(C)c2cc(O)ccc21` yielded an IC50 [19] of 160 µM.

For `CCCCCCCCCC(=O)n1c(=S)oc2ccccc21`, the inhibition [1] was “inactive”, the inhibition [2] was “inactive” and the inhibition [3] was “inactive”. For the same molecule, the solubility [20] was 100 µM (≈ 30.5 µg/mL), the inhibition [4] was “inactive” and the inhibition [5] was “inactive”. The inhibition [6] was “inactive”, the IC50 [7] was 25 µM and the inhibition [8] was “inactive”. The inhibition [9] was “inactive”, the inhibition (Streptococcus agalactiae) was 41% and the inhibition [10] was “inactive”. The inhibition [11] was “inactive”, the inhibition [12] was “inactive” and the inhibition [13] was “inactive”. For the same molecule, the inhibition [14] was “inactive”, the inhibition [16] was “inactive” and the inhibition [17] was “inactive”. The inhibition [18] was “inactive”.

In the case of `O=C1O[C@H]([C@@H](O)CO)C(O)=C1O` [ASCORBIC ACID], the inhibition [1] is reported as “inactive”, the inhibition [2] is reported as “inactive” and the inhibition [3] is reported as “inactive”. For the same molecule, the inhibition [4] was “inactive”, the inhibition [5] was “inactive” and the inhibition [6] was “inactive”. For the same molecule, the inhibition [8] was “inactive”, the inhibition [9] was “inactive” and the inhibition [10] was “inactive”. For the same molecule, the inhibition [11] was “inactive”, the inhibition [12] was “inactive” and the inhibition [13] was “inactive”. The inhibition [14] was “inactive”, the IC50 [15] was 6100 µM and the inhibition [16] was “inactive”. For the same molecule, the inhibition [17] was “inactive” and the inhibition [18] was “inactive”.

For `CC(=O)n1c(=S)oc2ccccc21`, the inhibition [1] was “inactive”, the inhibition [2] was “inactive” and the inhibition [3] was “inactive”. The inhibition [4] was “inactive”, the inhibition [5] was “inactive” and the inhibition [6] was “inactive”. The IC50 [7] was 42 µM, the inhibition [8] was “inactive” and the inhibition [9] was “inactive”. For the same molecule, the inhibition [10] was “inactive”, the inhibition [11] was “inactive” and the inhibition [12] was “inactive”. The inhibition [13] was “inactive”, the inhibition [14] was “inactive” and the IC50 [15] was 125 µM. For the same molecule, the inhibition [16] was “inactive”, the inhibition [17] was “inactive” and the inhibition [18] was “inactive”.

For `O=C(CCc1ccccc1)n1c(=S)oc2ccccc21`, the inhibition [1] was “inactive”, the inhibition [2] was “inactive” and the inhibition [3] was “inactive”. The inhibition [4] was “inactive”, the inhibition [5] was “inactive” and the inhibition [6] was “inactive”. The IC50 [7] was 24 µM, the inhibition [8] was “inactive” and the inhibition [9] was “inactive”. For the same molecule, the inhibition [10] was “inactive”, the inhibition [11] was “inactive” and the inhibition [12] was “inactive”. The inhibition [13] was “inactive”, the inhibition [14] was “inactive” and the IC50 [15] was 15 µM. For the same molecule, the inhibition [16] was “inactive”, the inhibition [17] was “inactive” and the inhibition [18] was “inactive”.

Source: ChEMBL document CHEMBL1817567, “Design of benzimidazole- and benzoxazole-2-thione derivatives as inhibitors of bacterial hyaluronan lyase” (Eur J Med Chem, 2011)
